Assay results gathered from unrelated publications.
Protocols differ between the studies behind these lines.
BCL2L1: Bcl-2-like protein 1 (BCL2L1, Homo sapiens, UniProt Q07817)
PPO3: PPO3 (Agaricus bisporus, UniProt C7FF04)

CC1CC(=O)N(C)c2ccc(NCc3cn(-c4ccc(F)c(Cl)c4)nn3)cc21 (stereo not drawn)
Kd (Transcription intermediary factor 1-alpha (TRIM24, Homo sapiens, UniProt O15164); binding, SPR): 22000 nM

CN(C)C/C=C/C(=O)Nc1cccc(C(=O)Nc2ccc(Nc3nccc(-c4cccnc4)n3)cc2)c1
IC50 (Serine/threonine-protein kinase Nek3 (NEK3, Homo sapiens, UniProt P51956); enzyme activity, inhibitor): 175 nM

Cc1c(-c2ccc(N3CCc4cccc(C(=O)Nc5nc6ccccc6s5)c4C3)nc2C(=O)NCCOCCOCCOCCNc2cccc3c2C(=O)N(C2CCC(=O)NC2=O)C3=O)cnn1CC12CC3CC(CC(C3)C1)C2 (stereo not drawn)
Ki (BCL2L1; ligand displacement, AlphaScreen): 0.15 nM

COc1ccc(NC(=O)CSc2nc3ccccc3cc2C=Nn2c(S)nnc2-c2ccccc2)cc1
IC50 (PPO3; enzyme activity, inhibitor): > 50000 nM

CCCNS(=O)(=O)Nc1ncnc(OCCOc2ncc(Br)cn2)c1-c1ccc(Br)cc1
IC50 (Endothelin-1 receptor (EDNRA, Homo sapiens, UniProt P25101); ligand displacement, radioligand; cell membranes): 0.43 nM

Cc1c(-c2ccc(N3CCc4cccc(C(=O)Nc5nc6ccccc6s5)c4C3)nc2C(=O)NCCOCCOCCOCCO)cnn1CC12CC3CC(CC(C3)C1)C2
Ki (BCL2L1; ligand displacement, AlphaScreen): 0.0112 nM

COC(=O)c1ccc(NC(=O)c2sc3nc(C)cc(C)c3c2N)cc1
Ki (Adenosine receptor A2a (ADORA2A, Homo sapiens, UniProt P29274); ligand displacement, radioligand): 3310 nM

CN1CCC(CNc2ccc3ncc(-c4cccc(OC(F)(F)F)c4)n3n2)CC1
IC50 (5-hydroxytryptamine receptor 2A (HTR2A, Homo sapiens, UniProt P28223); calcium signal, antagonist): 3500 nM

Cc1ncsc1-c1ccc([C@H](C)NC(=O)[C@@H]2C[C@@H](O)CN2C(=O)[C@@H](NC(=O)CCCCCCCS(=O)(=O)NC(=O)c2nc(N3CCc4cccc(C(=O)Nc5nc6ccccc6s5)c4C3)ccc2-c2cnn(CC34CC5CC(CC(C5)C3)C4)c2C)C(C)(C)C)cc1
Ki (BCL2L1; ligand displacement, AlphaScreen): 1.71 nM

O=C(CSc1nc2ccccc2cc1C=Nn1c(S)nnc1-c1ccccc1)Nc1ccc(Cl)cc1Cl
IC50 (PPO3; enzyme activity, inhibitor): > 50000 nM

COc1ccc2c(=O)[nH]c3c(nnn3Cc3ccc(C)cc3)c2c1
IC50 (Poly [ADP-ribose] polymerase 1 (PARP1, Homo sapiens, UniProt P09874); enzyme activity, inhibitor, fluorescence): > 10000 nM

CC1(C)CCC(c2ccc(Cl)cc2)=C(CN2CCN(c3ccc(C(=O)NS(=O)(=O)c4ccc(N[C@H](CCN(CCOCCOCCOCCNc5cccc6c5C(=O)N(C5CCC(=O)NC5=O)C6=O)C5CC5)CSc5ccccc5)c(S(=O)(=O)C(F)(F)F)c4)cc3)CC2)C1 (stereo partly drawn)
Ki (BCL2L1; ligand displacement, AlphaScreen): 8.75 nM

CN(C)C(=O)c1cc2cnc(Nc3ccc(C(=O)NCCCCCCOc4cccc5c4C(=O)N(C4CCC(=O)NC4=O)C5=O)cc3)nc2n1C1CCCC1 (stereo not drawn)
Kd (Aurora kinase B (AURKB, Homo sapiens, UniProt Q96GD4); binding, competition with immobilised ligand): 160 nM

Cc1c(-c2ccc(N3CCc4cccc(C(=O)Nc5nc6ccccc6s5)c4C3)nc2C(=O)NCCCCNc2cccc3c2C(=O)N(C2CCC(=O)NC2=O)C3=O)cnn1CC12CC3CC(CC(C3)C1)C2 (stereo not drawn)
Ki (BCL2L1; ligand displacement, AlphaScreen): 1.49 nM

O=c1c(NCCc2ccccc2C(F)(F)F)c(Nc2ccc(Cl)cc2)c1=O
IC50 (Cannabinoid receptor 1 (CNR1, Homo sapiens, UniProt P21554); calcium signal, antagonist, fluorescence): 1350 nM
